SMILES strings stand for the structures.

The format of data set [1] is in vivo.
In a further data set the test system is Akt. Particulars: compared with erlotinib or SAHA alone; cited from earlier work.
Data set [2] in a line: Plasma pharmacokinetics of CUDC-101 and metabolite in patients. Format: in vivo, human. Particulars: for AUC(0-t) / Cmax / Tmax / Vd / clearance / half-life: human, iv.
Another data set relates to EGFR. Kind of data set: IHC of phosphorylated EGFR in paired tumor biopsies. The data set is classed as in vivo, human. Particulars: 2 pairs, 275 mg/m^2. A digest of the protocol: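 Post-dose tumour biopsies were taken 60±30 min after the end of a 1-h IV infusion of test compound on day −5 or −3, and paired with pre-treatment archival tumour. Staining was done on 5-μm paraffin sections. Antigen retrieval used 10mM Tris, 1mM EDTA, 0.05% Tween 20, pH 9.0, at 95°C for 10 min then 90°C for 5 min. Primary antibody was anti-pEGFR Y1068.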

Data set [3] relates to HPV-negative head and neck cancer cell lines. Particulars: cited from earlier work.
For data set [4] the following is noted: monotherapy; cited from earlier work.
A further data set deals with locally advanced HNSCC. The experiment in a line: Response evaluation. Format: in vivo, human. A digest of the protocol: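 Test compound was infused IV over 1 h, Mon/Wed/Fri, for one week before radiation and then through weeks 1–7. Cisplatin 100 mg/m2 was given on days 2, 23 and 44 (adjustable to 40 mg/m2/week), never on the same day. IMRT delivered 70 Gy in 2 Gy daily fractions to gross disease and 56 Gy in 1.6 Gy fractions to the elective neck. Response was scored by RECIST 1.1 plus site-investigator overall assessment from imaging, PET/CT 12 weeks post-therapy, examination and histology.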

On to `N.N.[Cl][Pt][Cl]` [Cisplatin, reference compound], for which the “SAE: Failure to thrive” value in data set [1] (Dose Level 1, 225 mg/m^2 CUDC-101, agent Cisplatin/Radiation) is 1 (25%).

Take `C#Cc1cccc(Nc2ncnc3cc(OC)c(OCCCCCCC(=O)NO)cc23)c1` [CUDC-101, 7-(4-(3-ethylnylphenylamino)-7-methoxyquinazolin-6-yloxy)-N-hydroxyheptanamide]: the “Phosphorylation of Akt” value with Akt is “reduced phosphorylation of Akt”. For the same compound, in data set [2] (225 vs 275 mg/m^2), the “Dose dependent increase in exposure or peak concentration” value is “no clear dose dependent increase”. Also, the “Accumulation with this dosing regimen” value in data set [2] (IV 3 times per week, days −7 to 43) is “low probability of accumulation”. In data set [2] (plasma, 225 mg/m2), the AUC(0-t) (as a rule, exposure summed from dosing to a finite time, without extrapolation to infinity) was 9920 ng·h/mL; the Cmax (in general, the maximum level reached in the sampled fluid or tissue) amounted to 13100 ng/mL; the time of peak concentration (Tmax) (in general, the time at which the peak concentration occurs) is 0.542 h; the Vd (in general, a proportionality between amount in the body and measured concentration, not a real space) was 26.6 L. For the same compound, in data set [2] (plasma, 225 mg/m2), the clearance – broadly, the volume of plasma or blood freed of the substance per unit of time – was 938 mL/min and the half-life (in general, the time in which the quantity being followed falls by half) was 2.83 h. Further, in data set [2] (plasma, 225 mg/m^2), the AUC(0-t) stood at 7110 ng·h/mL, the Cmax was determined as 8890 ng/mL, the time to peak (Tmax) was found to be 1.25 h and the Vd was 54.4 L. In data set [2] (plasma, 225 mg/m^2), the clearance was 895 mL/min and the half-life was 3.91 h. In data set [2] (plasma, 275 mg/m2), the AUC(0-t) amounted to 8000 ng·h/mL, the Cmax amounted to 7890 ng/mL, the Tmax is 0.5 h and the distribution volume (Vd) is 42.3 L. Moreover, in data set [2] (plasma, 275 mg/m2), the clearance was 1060 mL/min and the half-life was 2.88 h. In data set [2] (plasma, 275 mg/m^2), the exposure AUC(0-t) is 7770 ng·h/mL, the Cmax worked out at 7820 ng/mL, the Tmax stood at 0.742 h and the volume of distribution (Vd) was found to be 76 L. Further, in data set [2] (plasma, 275 mg/m^2), the clearance was 1020 mL/min and the half-life is 6.41 h. Further, the “Peak concentrations and exposure between days −7 and 43” value in data set [2] (plasma, IV 3 times per week) is “similar”. Moreover, in data set [2] (plasma, all subjects), the “Exposure to the parent compound compared to its metabolite” value was “greater in all subjects”. In addition, in the data set with EGFR, the “Phosphorylation of EGFR (Y1068 and Y1173) in tumor biopsies” value is reported as “trend of EGFR inhibition”. In data set [3], the “Activity in HPV-negative head and neck cancer cell lines” value is “has activity”. Besides, the “Single adverse event (discontinuation) at dose level 1” value in data set [1] (human, in vivo, 1 week) was “grade 2 joint pain and myalgia”. Also, in data set [1] (human, in vivo, 8 weeks), the “Patients who experienced a serious adverse event (SAE)” value is listed as 7. For the same compound, in data set [1] (in vivo), the “Patients who experienced at least one AE” value is on record as “All patients” and the “Patients with an SAE considered related to any agent” value is “Five”. The “MTD as a single agent” value in data set [4] was 275 mg/m^2. Further, in the data set on locally advanced HNSCC (11 patients, combination with cisplatin and radiation), the “Post-treatment clinical assessment: stable, patients (%)” value is reported as 4 (37%). The compound further gave a Patients progression free in the data set on locally advanced HNSCC (median of 1.47 (0.68 – 2.3) years of follow-up) of 90%.

The values are drawn from PMC6607903 (Clinical cancer research : an official journal of the …, 2015).
